Where “and” joins values, the source holds several entries; their conditions need not be identical. Equal values may be shown once.
Columns and labels:
Mus musculus [1] = species on record: Mus musculus; assay: Daily dose required for 90% parasitaemia in trophozoite induced Plasmodium berghei in 21 mice; format: functional
In short: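 Oral suppressive test in mice against a normal drug-sensitive P. berghei strain. Drug given continuously in the diet for six consecutive days, with doses as free base equivalent. SD90 is the daily dose (mg/kg) giving 90% suppression of parasitemia versus control mice, estimated graphically on semilog paper.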

Mus musculus [2] = assay: Antimalarial effect against trophozoite-induced Plasmodium berghei in mice (Mus musculus) after subcutaneous administration dose of 160 mg/kg; 4 survived after 60 days of post infection; format: functional
L1210 [3] = assay: Molar concentration required to reduce the number of L1210 cells by 50% after incubation for 2 days; format: functional, Mus musculus; conditions: read-out: ID50 (the source's name)
In short: (§1)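 L1210 leukemia cells in tissue culture exposed to drug for 2 days. ID50 is the molar concentration that reduces L1210 cell number by 50%. Mithramycin is the reference drug.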

Plasmodium berghei [4] = assay: Antimalarial effect against trophozoite-induced Plasmodium berghei in mice (Mus musculus) at 5 mg/kg subcutaneous dose; format: functional
Plasmodium berghei [5] = assay: Antimalarial effect against trophozoite-induced Plasmodium berghei in mice (Mus musculus) at 80 mg/kg subcutaneous dose; format: functional
Plasmodium berghei [6] = assay: Antimalarial effect against trophozoite-induced Plasmodium berghei in mice (Mus musculus) at 40 mg/kg subcutaneous dose; format: functional
Plasmodium berghei [7] = assay: Antimalarial effect against trophozoite-induced Plasmodium berghei in mice (Mus musculus) at 20 mg/kg subcutaneous dose; format: functional; conditions: 20 mg/kg
Mus musculus [8] = assay: Antimalarial effect against trophozoite-induced Plasmodium berghei in mice (Mus musculus) after subcutaneous administration dose of 160 mg/kg; 3 survived after 60 days of postinfection; format: functional
Plasmodium berghei [9] = assay: Antimalarial effect against trophozoite-induced Plasmodium berghei in mice (Mus musculus) after subcutaneous dose of 10 mg/kg; format: functional; conditions: 10 mg/kg
Mus musculus [10] = assay: Antimalarial effect against trophozoite-induced Plasmodium berghei in mice (Mus musculus) after subcutaneous administration dose of 80 mg/kg; 4 survived after 60 days of post infection; format: functional
Mus musculus [11] = assay: Antimalarial effect against trophozoite-induced Plasmodium berghei in mice (Mus musculus) after subcutaneous administration dose of 10 mg/kg; 1 survived after 60 days of post infection; format: functional
Mus musculus [12] = assay: Antimalarial effect against trophozoite-induced Plasmodium berghei in mice (Mus musculus) after subcutaneous administration dose of 20 mg/kg; 4 survived after 60 days of postinfection; format: functional
Mus musculus [13] = assay: Antimalarial effect against trophozoite-induced Plasmodium berghei in mice (Mus musculus) after subcutaneous administration dose of 2.5 mg/kg; format: functional
Mus musculus [14] = assay: Antimalarial effect against trophozoite-induced Plasmodium berghei in mice (Mus musculus) after subcutaneous administration dose of 20 mg/kg; 3 survived after 60 days of post infection; format: functional
Mus musculus [15] = assay: Antimalarial effect against trophozoite-induced Plasmodium berghei in mice (Mus musculus) after subcutaneous administration dose of 10 mg/kg; format: functional
Mus musculus [16] = assay: Antimalarial effect against trophozoite-induced Plasmodium berghei in mice (Mus musculus) after subcutaneous administration dose of 20 mg/kg; format: functional
Mus musculus [17] = assay: Antimalarial effect against trophozoite-induced Plasmodium berghei in mice (Mus musculus) after subcutaneous administration dose of 40 mg/kg; format: functional
L1210 [18] = assay: Molar concentration required to reduce the number of L1210 cells by 50% after incubation for 2 days (exp 2; format: functional; conditions: Mus musculus, L1210, 48 h; read-out: ID50 (the source's name); in short: as §1
Mus musculus [19] = assay: Antimalarial effect against trophozoite-induced Plasmodium berghei in mice (Mus musculus) after subcutaneous administration dose of 5 mg/kg; format: functional
Mus musculus [20] = assay: Antimalarial effect against trophozoite-induced Plasmodium berghei in mice (Mus musculus) after subcutaneous administration dose of 160 mg/kg; format: functional
Mus musculus [21] = assay: Antimalarial effect against trophozoite-induced Plasmodium berghei in mice (Mus musculus) after subcutaneous administration dose of 320 mg/kg; format: functional
Mus musculus [22] = assay: Antimalarial effect against trophozoite-induced Plasmodium berghei in mice (Mus musculus) after subcutaneous administration dose of 640 mg/kg; format: functional

Row | SMILES | SD90 (Mus musculus [1]) | IC50 (L1210 [3]; Mus musculus, L1210, 48 h) | IC50 (L1210 [3]) | Delta MST (Plasmodium berghei [4]) | Delta MST (Plasmodium berghei [7]) | Delta MST (Plasmodium berghei [9]) | Delta MST (Plasmodium berghei [6]) | Delta MST (Mus musculus [13]) | further results
1 | CC(=O)O.Nc1nc(N)c2cc(CN(N=O)c3ccc(Cl)c(Cl)c3)ccc2n1.O | 0.25 mg/kg/day | 40 nM | 70 nM | 2 days | 6.7 days and 6.8 days | 3.7 days and 4 days |  |  | Delta MST (Mus musculus [2]): 22.8 days; Delta MST (Plasmodium berghei [5]; 80 mg/kg): 12.3 days and 12 days; Delta MST (Plasmodium berghei [6]; 40 mg/kg): 9.9 days and 9.8 days; Delta MST (Mus musculus [8]): 28.7 days
2 | CC(=O)O.COc1cc(NCc2ccc3nc(N)nc(N)c3c2C)cc(OC)c1OC.O | 0.44 mg/kg/day | 11 nM | 20 nM |  | 12 days and 11.5 days and 7.1 days |  | 14.7 days |  | Delta MST (Plasmodium berghei [5]): 30.8 days; Delta MST (Mus musculus [10]): 16.3 days and 14.7 days
3 | Cc1c(CN(N=O)c2ccc(Cl)c(Cl)c2)ccc2nc(N)nc(N)c12 | 1.15 mg/kg/day | 70 nM | 100 nM |  |  |  |  | 4.1 days | Delta MST (Mus musculus [11]): 12 days and 11.9 days; Delta MST (Mus musculus [12]): 21.7 days and 24.9 days; Delta MST (Plasmodium berghei [4]; 5 mg/kg): 9.9 days and 10.5 days
4 | Cc1c(CN(C=O)c2ccc(Cl)c(Cl)c2)ccc2nc(N)nc(N)c12 |  | 21 nM | 26 nM | 5.3 days | 9.9 days and 9.4 days | 7.7 days and 5.3 days and 3.9 days | 29.9 days |  | Delta MST (Mus musculus [14]): 9.9 days
5 | CC(=O)O.Nc1nc(N)c2c(Cl)c(CNc3cccc(Br)c3)ccc2n1.O |  | 2.1 nM |  |  |  |  |  | 1.5 days | Delta MST (Mus musculus [15]; 10 mg/kg): 7.3 days and 7.5 days and 4.7 days; Delta MST (Mus musculus [16]; 20 mg/kg): 8.5 days and 8.3 days; Delta MST (Mus musculus [17]; 40 mg/kg): 11.3 days and 11.5 days and 11.7 days; IC50 (L1210 [18]): 2.2 nM; Delta MST (Mus musculus [19]): 4.7 days
6 | CC(=O)O.Nc1nc(N)c2cc(CNc3cc(Cl)cc(Cl)c3)ccc2n1.O.O | 51 mg/kg/day | 120 nM | 74 nM |  |  |  |  |  | Delta MST (Mus musculus [20]): 6.9 days and 4.7 days; Delta MST (Mus musculus [21]): 12.9 days and 6.9 days; Delta MST (Mus musculus [15]): 0.3 days; Delta MST (Mus musculus [16]): 0.3 days; Delta MST (Mus musculus [17]): 0.7 days; Delta MST (Mus musculus [22]): 13.7 days
